Measured values as given in ChEMBL document CHEMBL1154870, “Synthesis of tropolone derivatives and evaluation of their in vitro neuroprotective activity” (Eur J Med Chem, 2010).

Key:
HT-22 [1] = test: Neuroprotective activity against glutamate-mediated oxidative stress-induced cell death in mouse HT22 cells assessed as survival after 24 hrs by MTT assay; type: functional, cell-based
Procedure, shortened: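 HT22 cells seeded at 4000/well in DMEM-Hepes-GlutaMAX with 10% FBS. After 24 h, 5 mM glutamate was added with or without test compound in fresh medium for 24 h. Viability was read by MTT formazan (OD 550 minus 670 nm), with DMSO vehicle controls. EC50 was the concentration keeping glutamate-exposed viability at 50% of unexposed cells. Mean ± SEM, ≥3 independent experiments.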

HT-22 [2] = test: Ratio of beta-thujaplicin EC50 to drug EC50 for mouse HT22 cells
HT-22 [3] = test: Neuroprotective activity against glutamate-mediated oxidative stress-induced cell death in mouse HT22 cells assessed as survival at 10 uM after 24 hrs by MTT assay; type: functional
Procedure, shortened: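 HT22 mouse hippocampal cells seeded at 4000/well in DMEM-Hepes-GlutaMAX with 10% FBS; after 24 h, challenged with 5 mM glutamate plus test compound in fresh medium for 24 h. MTT formazan read as dOD 550–670 nm. % neuroprotection = (CD_vehicle − CD_compound)/CD_vehicle; efficacy classed full/partial/weak as 67–100, 34–66, ≤33%. Mean of ≥3 independent experiments.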

CC(C)c1cccc(=O)c(O)c1 [HINOKITIOL]
EC50 (HT-22 [1]; Mus musculus, HT-22, 24 h): 4800 nM | Ratio EC50 (HT-22 [2]): 1 | Efficacy (HT-22 [3]): 62%

COc1cc(C(C)C)ccc(COc2ccccn2)c1=O
EC50 (HT-22 [1]; Mus musculus, HT-22, 24 h): > 10000 nM | Ratio EC50 (HT-22 [2]): <0.5

Cc1c(C)c2c(c(C)c1O)CCC(C)(C(=O)NCCN1CCN(Cc3ccc(C(C)C)cc(O)c3=O)CC1)O2 (configuration not stated)
EC50 (HT-22 [1]; Mus musculus, HT-22, 24 h): 90 nM | Ratio EC50 (HT-22 [2]): 53 | Efficacy (HT-22 [3]): 89%

CC(C)c1ccc(CN2CCN(Cc3ccc(C(C)C)cc(O)c3=O)CC2)c(=O)c(O)c1
EC50 (HT-22 [1]; Mus musculus, HT-22, 24 h): 920 nM

CC(C)c1ccc(CN2CCOCC2)c(=O)c(O)c1
EC50 (HT-22 [1]; Mus musculus, HT-22, 24 h): 2560 nM | Ratio EC50 (HT-22 [2]): 1.9 | Efficacy (HT-22 [3]): 87%

O=c1c(O)ccccc1CN1CCOCC1
EC50 (HT-22 [1]; Mus musculus, HT-22, 24 h): > 10000 nM | Ratio EC50 (HT-22 [2]): <0.5

O=c1cccccc1O [TROPOLONE]
EC50 (HT-22 [1]; Mus musculus, HT-22, 24 h): > 10000 nM | Ratio EC50 (HT-22 [2]): <0.5

VITAMIN E
EC50 (HT-22 [1]; ht-22): 200 nM

COc1cc(C(C)C)ccc(Cn2cc(Cc3ccccc3)nn2)c1=O
EC50 (HT-22 [1]; Mus musculus, HT-22, 24 h): > 10000 nM | Ratio EC50 (HT-22 [2]): <0.5 | Efficacy (HT-22 [3]): 30%

CC(C)c1ccc(CN2CCN(Cc3ccc([N+](=O)[O-])cc3)CC2)c(=O)c(O)c1
EC50 (HT-22 [1]; Mus musculus, HT-22, 24 h): 960 nM | Ratio EC50 (HT-22 [2]): 5 | Efficacy (HT-22 [3]): 100%

CC(C)c1ccc(CN2CCN(c3ccc([N+](=O)[O-])cc3)CC2)c(=O)c(O)c1
EC50 (HT-22 [1]; Mus musculus, HT-22, 24 h): 1700 nM | Ratio EC50 (HT-22 [2]): 2.8 | Efficacy (HT-22 [3]): 91%

Cc1c(C)c2c(c(C)c1O)CCC(C)(C(=O)N1CCN(Cc3ccc(C(C)C)cc(O)c3=O)CC1)O2 (configuration not stated)
EC50 (HT-22 [1]; Mus musculus, HT-22, 24 h): 80 nM | Ratio EC50 (HT-22 [2]): 60 | Efficacy (HT-22 [3]): 62%

CCOC(=O)N1CCN(Cc2ccc(C(C)C)cc(O)c2=O)CC1
EC50 (HT-22 [1]; Mus musculus, HT-22, 24 h): 1400 nM | Ratio EC50 (HT-22 [2]): 3.4 | Efficacy (HT-22 [3]): 88%
